One molecule from ChEMBL document CHEMBL4177752, “Discovery of Novel Schizocommunin Derivatives as Telomeric G-Quadruplex Ligands That Trigger Telomere Dysfunction and the Deoxyribonucleic Acid (DNA) Damage Response” (J Med Chem, 2018) can be followed below.

Activity calls are given as the source filed them. The calls are words filed in the database; no cut-off is given here.

The subject of assay [1] is SiHa. Briefly: Induction of telomeric G-quadruplex DNA formation in human SiHa cells assessed as increase in colocalization of BG4/TRF2 foci per nucleus at 2 uM after 24 hrs by DAPI staining-based immunofluorescence method. It is filed as cell-based. Summed up:
(§1)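 Cells were treated 24 h with 2 µM compound or 0.1% DMSO, then fixed (4% paraformaldehyde), permeabilized (0.5% Triton X-100) and blocked (5% goat serum). Staining used BG4 (80 ng/µL, 37 °C 3 h) with anti-FLAG, and/or γ-H2AX, TRF2 or POT1 antibodies at 4 °C overnight. Alexa 488/555 secondaries and DAPI followed. Foci or co-localized foci per nucleus were counted by confocal microscopy; mean ± SEM, two-tailed unpaired t test.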

A short description of assay [2]: Stabilization of F10T hairpin duplex DNA (unknown origin) assessed as change in melting temperature at 1 uM by FRET assay. Summed up: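 FRET melting: 0.2 µM F21T or F10T (FAM/TAMRA-labelled), with or without 1.0 µM ligand, in 10 mM Tris-HCl pH 7.4 with 60 mM KCl. Excitation 470 nm, emission 530 nm, read every 1 °C from 37–99 °C at 1 °C/min with a 30 s hold. ΔTm = Tm(DNA+ligand) − Tm(DNA).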

Assay [3] relates to Quadruplex DNA. The experiment in a line: Stabilization of F21T telomeric G-quadruplex DNA (unknown origin) at 1 uM in presence of non-fluorescent duplex DNA ds26 by FRET assay. The assay is classed as nucleic-acid assay. Summed up: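 Competition FRET: 0.2 µM F21T with 1 µM ligand, plus or minus unlabelled duplex ds26 at 3 µM (15-fold) or 10 µM (50-fold), in 10 mM Tris-HCl pH 7.4 with 60 mM KCl. Melting monitored at 470/530 nm over 37–99 °C.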

The target in assay [4] is Quadruplex DNA. The experiment in a line: Binding affinity to HTG21 telomeric G-quadruplex DNA (unknown origin) by SPR method. The assay is classed as nucleic-acid assay. Summed up:
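SPR: biotinylated HTG21 or hairpin DNA (200 nM) was folded in 50 mM Tris-HCl pH 7.4 with 100 mM KCl and captured to about 1,000 RU on an NLC chip against a blank reference cell. Ligand at 0.625–40 µM was injected at 25 µL/min (400 s association, 300 s dissociation) at 25 °C. The chip was regenerated with 1 M KCl and blank sensorgrams were subtracted.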

Assay [5] has as its system HeLa. Briefly: Antiproliferative activity against human HeLa cells after 48 hrs by MTT assay. The assay is classed as functional, cell-based. Summed up: (§2)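 Cells seeded at 5.0×10^3 per well and exposed to a range of compound concentrations for 48 h. MTT (2.5 mg/mL solution) was then added for 4 h, formazan was dissolved in DMSO, and OD was read at 570 nm. HL-60 was grown in RPMI-1640 with 10% FBS, the other lines in DMEM with 10% FBS, at 37 °C and 5% CO2. Triplicates; IC50 taken from mean OD versus concentration curves.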

Assay [6] has as its system SiHa. Briefly: Antiproliferative activity against human SiHa cells after 48 hrs by MTT assay. The assay is classed as functional, cell-based. Summed up: as §2
Assay [7] relates to U2OS. Briefly: Antiproliferative activity against human U2OS cells after 48 hrs by MTT assay. It is filed as functional, cell-based. Summed up: as §2
The subject of assay [8] is Quadruplex DNA. The experiment in a line: Stabilization of telomeric G-quadruplex DNA in human U2OS cells assessed as induction of DNA damage response by measuring co-localization of gamma-H2AX and TRF2 foci per nucleus at 2 uM after 24 hrs by DAPI staining-based double immunofluorescence method. It is filed as cell-based. Summed up:
as §1

The test system of assay [9] is Quadruplex DNA. Briefly: Stabilization of telomeric G-quadruplex DNA in human SiHa cells assessed as increase in phosphorylated ATR expression after 48 hrs by Western blot method. The assay is classed as cell-based. Summed up: (§3)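 SiHa cells were treated with compound for 48 h and lysed in RIPA buffer. 20 µg protein was run on 10% SDS-PAGE and transferred to PVDF. Blots were blocked in 3% BSA, probed with primary antibodies (1:1,000, 4 °C 16 h) for p-ATR, p-CHK1 and p-P53, then secondaries (1:2,000, 2 h at room temperature).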

Assay [10] relates to Quadruplex DNA. Briefly: Stabilization of telomeric G-quadruplex DNA in human SiHa cells assessed as increase in phosphorylated p53 expression after 48 hrs by Western blot method. It is filed as cell-based. Summed up:
as §3

The subject of assay [11] is Quadruplex DNA. The experiment in a line: Stabilization of telomeric G-quadruplex DNA in human SiHa cells assessed as induction of telomere uncapping by measuring formation of anaphase bridge at 1 uM after 48 hrs by DAPI staining-based laser scanning microscopic method. It is filed as cell-based. Summed up:
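SiHa cells were treated with 1 µM compound for 48 h, fixed in 2% formaldehyde/0.2% glutaraldehyde for 15 min, and stained with 2 µg/mL DAPI at 37 °C for 3 h. Confocal imaging followed. Anaphase-bridge frequency is the fraction of cells with bridges; at least 50 anaphase cells per experiment.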

For assay [12], the system named is Quadruplex DNA. The experiment in a line: Stabilization of telomeric G-quadruplex DNA in human SiHa cells assessed as levels of metaphase chromosome having at least one telomere end loss at 1 uM after 48 hrs by Tamra-OO-[TTAGGG]3 PNA probe and DAPI staining-based FISH assay relative to control. It is filed as cell-based. Summed up:
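Metaphase spreads from SiHa cells treated 48 h with 1 µM compound or 0.1% DMSO were hybridized with a telomeric PNA probe and counterstained with DAPI. The share of chromosomes with at least one telomere-free end was scored; mean ± SEM, two-tailed unpaired t test.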

Assay [13] deals with SiHa. The experiment in a line: Cell cycle arrest in human SiHa cells assessed as accumulation at G2/M phase at 1 uM after 12 hrs by propidium iodide staining-based flow cytometric method. The assay is classed as functional. Summed up: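 SiHa or U2OS cells (2.0×10^5 per well) were treated with compound or DMSO for 12 h, fixed in ice-cold 70% ethanol overnight, and stained with 50 µg/mL PI plus RNase A for 30 min at room temperature in the dark. 10,000 events were collected by flow cytometry to give the phase distribution.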

In assay [14] the test system is SiHa. Briefly: Induction of apoptosis in human SiHa cells at 2 uM after 96 hrs by annexin V-FITC/propidium iodide staining-based flow cytometric method relative to control. It is filed as functional. Summed up:
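SiHa cells were treated with compound or DMSO for 96 h, washed, resuspended in binding buffer, and stained with Annexin V-FITC and PI for 15 min in the dark. Apoptotic percentage was measured by flow cytometry; mean ± SEM.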

The subject of assay [15] is SiHa. The experiment in a line: Antiproliferative activity against human SiHa cells assessed as decrease in colony formation at 0.125 to 0.5 uM after 12 days by crystal violet staining-based assay. The assay is classed as functional, cell-based.
In assay [16] the test system is SiHa. Briefly: Antiproliferative activity against human SiHa cells after 90 hrs by RTCA method. The assay is classed as functional, cell-based. Summed up:
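SiHa proliferation was followed by real-time cellular analysis during 90 h of compound treatment at several concentrations.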

Assay [17] deals with SiHa. The experiment in a line: Antitumor activity against human SiHa cells xenografted in BALB/C-nu/nu mouse assessed as tumor growth inhibition at 10 mg/kg, ip administered daily for 3 weeks measured post last dose relative to vehicle-treated control. It is filed as functional. The conditions noted are these: 504 h, read-out: TGI. Summed up: (§4)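 SiHa cells (1×10^7 per 100 µL, serum-free DMEM) were injected subcutaneously. Grown tumors were divided into pieces and implanted into BALB/C-nu/nu mice. Caliper volume (1/2 × L × W²) and body weight were recorded daily; tumors were weighed at the end.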

The subject of assay [18] is SiHa. Briefly: Antitumor activity against human SiHa cells xenografted in BALB/C-nu/nu mouse assessed as tumor growth inhibition at 20 mg/kg, ip administered daily for 3 weeks measured post last dose relative to vehicle-treated control. The settings on record: 504 h, read-out: TGI. The assay is classed as functional. Summed up:
as §4

Regarding `CN(C)CCCNc1cc2nc(/C=C3\C(=O)Nc4cc(N5CCN(C)CC5)ccc43)[nH]c(=O)c2cc1F`, the outcome in assay [1], in assay [3], in assay [8], in assay [11], in assay [13] and in assay [15] was Active. Besides, in assay [2], the ΔTm came to 0.1 °C. The Kd in assay [4] came to 8.1 µM. Also, the figures for the IC50 in assay [5], in assay [6] and in assay [7] were 3.8 µM, 2.8 µM and 3.2 µM, respectively. The Activity entry in [9] was “Dose-dependent effect”; in assay [10], “Dose-dependent effect”; in assay [12], 31%; in assay [14], 60%; in assay [16] it was “Dose-dependent effect”. Moreover, the inhibition in vivo at 10 mg/kg in assay [17] amounted to 29%. Moreover, the inhibition in vivo at 20 mg/kg in assay [18] turned out to be 65.2%.
